Measurements published in ChEMBL document CHEMBL1926558, “Searching for the Multi-Target-Directed Ligands against Alzheimer's disease: discovery of quinoxaline-based hybrid compounds with AChE, H₃R and BACE 1 inhibitory activities” (Bioorg Med Chem, 2011).
“And” between values parts separate entries of the source, which are not always exact repeats. Equal entries are not always repeated. The source made the active and inactive calls. No cut-off for these calls is given here.

Experiments:
Acetylcholinesterase [1] = target: T1, Acetylcholinesterase (Rattus norvegicus, UniProt P37136); test: Inhibition of AChE in rat cortex homogenates using acetylthiocholine iodide as substrate after 15 mins by Ellman's method
T1 sequence (P37136 whole entry): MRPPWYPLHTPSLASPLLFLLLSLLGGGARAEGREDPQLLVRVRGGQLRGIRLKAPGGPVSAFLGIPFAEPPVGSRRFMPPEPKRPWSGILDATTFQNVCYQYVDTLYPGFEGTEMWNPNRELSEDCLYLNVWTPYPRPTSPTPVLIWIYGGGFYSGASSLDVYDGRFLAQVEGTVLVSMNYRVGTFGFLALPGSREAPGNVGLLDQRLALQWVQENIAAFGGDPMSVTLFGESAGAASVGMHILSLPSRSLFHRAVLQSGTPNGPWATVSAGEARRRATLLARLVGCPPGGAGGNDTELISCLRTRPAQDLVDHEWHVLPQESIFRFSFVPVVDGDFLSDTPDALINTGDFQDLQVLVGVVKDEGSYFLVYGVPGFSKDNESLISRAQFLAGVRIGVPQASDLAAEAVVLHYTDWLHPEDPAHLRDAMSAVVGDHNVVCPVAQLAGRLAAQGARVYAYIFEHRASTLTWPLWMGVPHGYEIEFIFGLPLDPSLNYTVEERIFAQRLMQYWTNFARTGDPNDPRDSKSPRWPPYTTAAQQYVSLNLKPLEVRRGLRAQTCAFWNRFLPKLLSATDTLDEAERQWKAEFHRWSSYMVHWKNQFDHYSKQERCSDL

Histamine H3 receptor [2] = target: T2, Histamine H3 receptor (Homo sapiens, UniProt Q9Y5N1); test: Inverse agonist activity at histamine H3 receptor expressed in HEK293 cells co-transfected with pCRE-Luc gene assessed as inhibition of forskolin/histamine-induced cAMP accumulation after 5 hrs by luciferase reporter gene assay; type: functional, cell-based
T2 sequence (Q9Y5N1 whole entry): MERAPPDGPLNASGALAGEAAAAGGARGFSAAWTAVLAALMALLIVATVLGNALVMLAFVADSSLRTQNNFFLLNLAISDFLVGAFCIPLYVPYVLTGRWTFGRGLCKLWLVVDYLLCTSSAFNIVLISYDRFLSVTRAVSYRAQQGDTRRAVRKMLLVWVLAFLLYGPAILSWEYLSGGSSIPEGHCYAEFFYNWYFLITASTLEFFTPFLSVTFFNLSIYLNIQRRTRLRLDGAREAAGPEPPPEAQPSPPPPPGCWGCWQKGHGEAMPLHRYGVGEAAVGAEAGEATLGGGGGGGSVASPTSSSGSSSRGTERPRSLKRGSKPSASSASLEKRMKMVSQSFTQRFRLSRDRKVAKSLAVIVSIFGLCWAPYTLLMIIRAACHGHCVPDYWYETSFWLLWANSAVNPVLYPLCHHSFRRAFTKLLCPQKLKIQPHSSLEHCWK

Acetylcholinesterase [3] = target: Acetylcholinesterase (Homo sapiens, UniProt P22303)
Sequence of Acetylcholinesterase (Homo sapiens, UniProt P22303) (P22303 whole entry): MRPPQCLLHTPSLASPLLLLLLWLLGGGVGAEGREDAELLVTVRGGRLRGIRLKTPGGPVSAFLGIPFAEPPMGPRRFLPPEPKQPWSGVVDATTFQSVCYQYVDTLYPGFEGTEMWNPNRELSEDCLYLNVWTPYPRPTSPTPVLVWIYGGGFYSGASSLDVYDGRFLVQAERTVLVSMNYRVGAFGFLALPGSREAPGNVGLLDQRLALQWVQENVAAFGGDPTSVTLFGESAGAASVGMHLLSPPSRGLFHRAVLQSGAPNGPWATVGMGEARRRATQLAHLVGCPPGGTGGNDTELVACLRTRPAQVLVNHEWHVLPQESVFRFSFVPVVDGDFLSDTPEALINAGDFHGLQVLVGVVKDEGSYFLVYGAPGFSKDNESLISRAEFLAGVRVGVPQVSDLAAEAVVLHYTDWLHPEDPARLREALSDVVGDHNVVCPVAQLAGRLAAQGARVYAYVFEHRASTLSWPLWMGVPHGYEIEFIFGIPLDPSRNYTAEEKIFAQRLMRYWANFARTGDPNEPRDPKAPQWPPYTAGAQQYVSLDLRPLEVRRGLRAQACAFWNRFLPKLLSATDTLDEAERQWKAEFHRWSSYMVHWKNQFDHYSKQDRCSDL

Histamine H3 receptor [4] = target: T2, Histamine H3 receptor; test: Antagonist activity at histamine H3 receptor expressed in HEK293 cells co-transfected with pCRE-Luc gene assessed as inhibition of forskolin/histamine-induced cAMP accumulation at 1 uM after 5 hrs by luciferase reporter gene assay; type: functional, cell-based
[5] = target: Histamine H2 receptor (Homo sapiens) (UniProt P25021); test: Antagonist activity at histamine H2 receptor expressed in HEK293 cells co-transfected with pCRE-Luc gene assessed as inhibition of forskolin/histamine-induced cAMP accumulation at 1 uM after 5 hrs by luciferase reporter gene assay; type: functional, cell-based
Sequence of Histamine H2 receptor (Homo sapiens) (P25021 whole entry): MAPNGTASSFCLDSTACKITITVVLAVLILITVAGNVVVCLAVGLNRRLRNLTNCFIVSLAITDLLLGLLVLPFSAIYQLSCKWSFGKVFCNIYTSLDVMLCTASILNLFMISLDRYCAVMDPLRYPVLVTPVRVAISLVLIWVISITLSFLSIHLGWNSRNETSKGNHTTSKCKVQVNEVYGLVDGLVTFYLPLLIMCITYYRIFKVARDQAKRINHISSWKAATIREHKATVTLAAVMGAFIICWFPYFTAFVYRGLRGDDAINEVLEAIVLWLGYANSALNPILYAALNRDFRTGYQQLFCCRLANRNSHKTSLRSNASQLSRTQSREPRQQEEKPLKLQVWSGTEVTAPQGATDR
Procedure, shortened: (§1)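 HEK-293 cells stably expressing H1R or H2R were grown in DMEM with 10% FBS and penicillin/streptomycin at 37 °C under 5% CO2. Transfectants were selected with 800 µg/mL G418. cAMP accumulation was induced by 1 µM histamine with test compound present and read out by CRE-luciferase transcription.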

[6] = target: Histamine H1 receptor (Homo sapiens) (UniProt P35367); test: Antagonist activity at histamine H1 receptor expressed in HEK293 cells co-transfected with pCRE-Luc gene assessed as inhibition of forskolin/histamine-induced cAMP accumulation at 1 uM after 5 hrs by luciferase reporter gene assay; type: functional, cell-based; procedure, shortened: as §1
Sequence of Histamine H1 receptor (Homo sapiens) (P35367 whole entry): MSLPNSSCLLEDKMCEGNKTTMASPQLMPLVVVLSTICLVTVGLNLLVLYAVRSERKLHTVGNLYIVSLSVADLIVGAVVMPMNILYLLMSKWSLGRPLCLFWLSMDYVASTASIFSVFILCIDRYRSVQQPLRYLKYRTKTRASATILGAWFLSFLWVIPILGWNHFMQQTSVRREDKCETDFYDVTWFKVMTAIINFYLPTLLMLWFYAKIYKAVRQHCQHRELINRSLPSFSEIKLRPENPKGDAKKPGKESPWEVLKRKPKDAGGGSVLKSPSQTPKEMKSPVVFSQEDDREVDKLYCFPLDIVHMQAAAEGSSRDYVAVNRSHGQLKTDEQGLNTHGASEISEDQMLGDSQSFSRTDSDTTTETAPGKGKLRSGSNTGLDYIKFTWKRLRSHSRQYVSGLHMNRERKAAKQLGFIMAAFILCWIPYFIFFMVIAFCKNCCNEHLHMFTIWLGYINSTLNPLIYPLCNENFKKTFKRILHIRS

Histamine H3 receptor [7] = target: T2, Histamine H3 receptor; test: Antagonist activity at histamine H3 receptor expressed in HEK293 cells co-transfected with pCRE-Luc gene assessed as inhibition of forskolin/histamine-induced cAMP accumulation after 5 hrs by luciferase reporter gene assay; type: functional, cell-based
Histamine H4 receptor [8] = target: T3, Histamine H4 receptor (Homo sapiens, UniProt Q9H3N8); test: Antagonist activity at histamine H4 receptor expressed in HEK293 cells co-transfected with pCRE-Luc gene assessed as inhibition of forskolin/histamine-induced cAMP accumulation at 1 uM after 5 hrs by luciferase reporter gene assay; type: functional, cell-based
T3 sequence (Q9H3N8 whole entry): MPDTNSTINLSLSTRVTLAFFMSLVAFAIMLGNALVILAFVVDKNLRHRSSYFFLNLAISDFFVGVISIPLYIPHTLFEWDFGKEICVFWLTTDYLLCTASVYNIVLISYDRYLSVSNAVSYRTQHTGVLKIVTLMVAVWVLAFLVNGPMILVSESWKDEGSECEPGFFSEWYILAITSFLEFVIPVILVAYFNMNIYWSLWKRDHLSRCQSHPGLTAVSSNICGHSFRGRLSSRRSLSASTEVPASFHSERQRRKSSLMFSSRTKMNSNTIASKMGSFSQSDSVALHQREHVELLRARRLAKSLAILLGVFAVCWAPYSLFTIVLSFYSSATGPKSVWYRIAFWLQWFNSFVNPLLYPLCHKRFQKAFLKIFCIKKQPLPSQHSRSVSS

Histamine H4 receptor [9] = target: T3, Histamine H4 receptor; test: Antagonist activity at histamine H4 receptor expressed in HEK293 cells co-transfected with pCRE-Luc gene assessed as inhibition of forskolin/histamine-induced cAMP accumulation after 5 hrs by luciferase reporter gene assay; type: functional, cell-based

| SMILES | IC50 (Acetylcholinesterase [1]; read-out: IC50) [nM] | IC50 (Histamine H3 receptor [2]; hek293) | inhibition [5] | inhibition [6] | IC50 (Histamine H3 receptor [7]) [nM] | also measured |
| --- | --- | --- | --- | --- | --- | --- |
| Nc1nc2ccccc2nc1NCC(=O)Nc1ccc(CN2CCCCC2)cc1 | 1160 | Not Active | – | – | – | – |
| COc1cc2c(cc1OC)C(=O)C(Oc1ccc(CN3CCCC3)cc1)C2 (stereo not given) | – | – | – | – | – | IC50 (Acetylcholinesterase [3]): 50 nM |
| Nc1nc2ccccc2nc1C(=O)Nc1ccc(CN2CCCCC2)cc1 | 892 | Not Active | – | – | – | – |
| Cl.Nc1nc2ccccc2nc1NC(=O)c1ccc(CN2CCCC2)cc1 | – | Not Active | – | – | – | IC50 (Acetylcholinesterase [1]): Not Active; inhibition (Histamine H3 receptor [4]): 0.8% |
| Nc1nc2ccccc2nc1NCCOc1ccc(CN2CCCCC2)cc1 | 1600 | Not Active | inactive | inactive | 52.4 | inhibition (Histamine H4 receptor [8]): Active |
| CCN(CC)Cc1ccc(OCCNc2nc3ccccc3nc2N)cc1 | 3870 | Not Active | inactive | inactive | 182 | inhibition (Histamine H4 receptor [8]): Active |
| Nc1nc2ccccc2nc1NCC(=O)NC1CCN(Cc2ccccc2)CC1 | 1330 | Not Active | – | – | – | inhibition (Histamine H3 receptor [4]): 4.5% |
| Nc1nc2ccccc2nc1NCCCOc1ccc(CN2CCCCC2)cc1 | 1930 | Not Active | – | – | – | – |
| Nc1nc2ccccc2nc1NC(=O)c1ccc(CN2CCCCC2)cc1 [listing 1 of 3 here] | – | – | inactive | inactive | – | inhibition (Histamine H3 receptor [4]): 74.4% and 65.3%; inhibition (Histamine H4 receptor [8]): Active |
| Nc1nc2ccccc2nc1NCC(=O)Nc1ccc(CN2CCCC2)cc1 | 1170 | Not Active | – | – | – | – |
| Nc1nc2ccccc2nc1C(=O)Nc1ccc(CN2CCCC2)cc1 | 1500 | – | inactive | inactive | 260 | inhibition (Histamine H3 receptor [4]): 72.8%; IC50 (Histamine H3 receptor [2]; read-out: IC50): 378 nM; inhibition (Histamine H4 receptor [8]): Active |
| CN1CCN(Cc2ccc(OCCNc3nc4ccccc4nc3N)cc2)CC1 | – | Not Active | – | – | – | IC50 (Acetylcholinesterase [1]): Not Active |
| Nc1nc2ccccc2nc1/N=C/c1ccc(CN2CCCCC2)cc1 | 748 | Not Active | – | – | – | – |
| Nc1nc2ccccc2nc1C(=O)NC1CCN(Cc2ccccc2)CC1 | – | Not Active | – | – | – | IC50 (Acetylcholinesterase [1]): Not Active |
| Nc1nc2ccccc2nc1NC(=O)c1ccc(CN2CCCCC2)cc1 [listing 2 of 3 here] | 313 | – | – | – | 511 | IC50 (Histamine H4 receptor [9]; hek293): > 10000 nM; IC50 (Histamine H3 receptor [2]; read-out: IC50): 171 nM |
| Nc1nc2ccccc2nc1NC(=O)c1ccc(CN2CCCCC2)cc1 [listing 3 of 3 here] | 483 | – | – | – | 280 | IC50 (Histamine H4 receptor [9]): > 10000 nM; IC50 (Histamine H3 receptor [2]; read-out: IC50): 189 nM |
| S=C(NC1CCCCC1)N1CCC(c2cnc[nH]2)CC1 [THIOPERAMIDE] | – | Not Active | inactive | inactive | – | – |
| Nc1nc2ccccc2nc1NC(=O)C1CCN(Cc2ccccc2)CC1 | – | Not Active | – | – | – | IC50 (Acetylcholinesterase [1]): Not Active |
| Nc1nc2ccccc2nc1CNc1ccc(CN2CCCCC2)cc1 | – | Not Active | inactive | inactive | 130 | IC50 (Acetylcholinesterase [1]): Not Active; inhibition (Histamine H4 receptor [8]): Active |
| Nc1nc2ccccc2nc1NCc1ccc(CN2CCCCC2)cc1 | 476 | Not Active | – | – | – | – |
